Data set [1] can be described thus: Cytotoxicity against human H69AR cells overexpressing MRP1 assessed as reduction in cell viability at 10 uM after 72 hrs by MTT assay. Format: cell-based. The conditions noted are these: h69ar, 72 h, 10 µM. The procedure, abridged: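 H69 AR cells, about 20,000 per well, 72 h at 37 °C in humidified CO2 with compound at 10 µM. MTT (5 mg/mL, 20 µL) added for 1 h, then DMSO solubilization and absorbance 570 nm with 690 nm background. Viability scaled between plain medium (100%) and 10% DMSO (0%). ≥3 independent experiments in duplicate.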

The next data set is filed under the species Homo sapiens. As to the kind of experiment: Inhibition of P-gp (unknown origin) at 10 uM after 30 mins by calcein AM accumulation assay.
Another data set concerns the target T1, BCRP (ABCG2) (Homo sapiens, UniProt Q9UNQ0).
T1 sequence (Q9UNQ0 whole entry): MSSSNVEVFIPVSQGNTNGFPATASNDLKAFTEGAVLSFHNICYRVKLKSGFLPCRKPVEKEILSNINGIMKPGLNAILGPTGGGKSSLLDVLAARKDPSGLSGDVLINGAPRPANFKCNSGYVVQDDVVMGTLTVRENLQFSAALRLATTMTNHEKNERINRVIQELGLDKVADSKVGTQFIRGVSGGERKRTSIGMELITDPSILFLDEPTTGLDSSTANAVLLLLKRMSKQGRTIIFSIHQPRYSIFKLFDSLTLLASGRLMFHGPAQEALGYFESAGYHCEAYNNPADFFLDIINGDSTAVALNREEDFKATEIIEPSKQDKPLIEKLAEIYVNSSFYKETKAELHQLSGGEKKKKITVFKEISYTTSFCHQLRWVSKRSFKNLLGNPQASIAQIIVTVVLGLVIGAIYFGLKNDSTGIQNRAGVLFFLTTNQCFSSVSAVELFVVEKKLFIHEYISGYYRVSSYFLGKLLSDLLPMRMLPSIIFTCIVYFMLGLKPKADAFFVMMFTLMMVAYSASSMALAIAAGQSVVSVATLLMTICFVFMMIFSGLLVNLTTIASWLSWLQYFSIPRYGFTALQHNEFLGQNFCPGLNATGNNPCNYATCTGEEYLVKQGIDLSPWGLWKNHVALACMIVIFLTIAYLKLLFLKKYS
As to the kind of experiment: Inhibition of BCRP (unknown origin) expressed in MDCK2 cells assessed as pheophorbide A accumulation at 10 uM preincubated for 20 mins measured after 120 mins by flow cytometry. Format: cell-based, MDCK-II. To be noted: MDCK2 cells expressing BCRP, probe pheophorbide A. The gist of the method:
(§1)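 MDCK II BCRP cells (GFP detected in FL1 to monitor BCRP expression), about 45,000 per well. Preincubated 20 min at 37 °C, 5% CO2 with compound (1–100 µM solutions, 20 µL into 200 µL final volume). Pheophorbide A added (20 µL of 5 µM solution) for 120 min to reach steady state. Cells resuspended, then flow cytometry: 488 nm excitation, FL3 ≥670 nm. […] The four-parameter logistic top was constrained to Ko143; ≥3 experiments in duplicate.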

For data set [2], the target named is T2, Multidrug resistance-associated protein 1 (Homo sapiens, UniProt P33527). The experiment in a line: Inhibition of MRP1 in daunorubicin resistant human H69AR cells assessed as potentiation of daunorubicin-induced growth inhibition at 1 to 10 uM after 72 hrs by MTT assay relative to control. Format: cell-based.
A short description of data set [3]: Cytotoxicity against human H69AR cells overexpressing MRP1 assessed as growth inhibition after 72 hrs by MTT assay. Format: cell-based. The gist of the method: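 H69 AR cells, about 20,000 per well, exposed 72 h at 37 °C in humidified CO2 to test compound diluted in culture medium (100 nM to 100 µM solutions, 20 µL added to 180 µL cells). Then MTT (5 mg/mL, 20 µL) for 1 h, formazan taken up in DMSO, absorbance 570 nm minus 690 nm. Plain medium set 100% viability, 10% DMSO 0%. GI50 from variable-slope nonlinear fit; ≥3 independent experiments in duplicate.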

Data set [4] deals with T2, Multidrug resistance-associated protein 1. As to the kind of experiment: Inhibition of MRP1 in human H69AR cells assessed as daunorubicin accumulation preincubated for 15 mins measured after 180 mins by flow cytometry. Format: cell-based. The procedure, abridged:
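H69 AR cells, about 60,000 per well in culture medium. Preincubated 15 min with compound diluted in unsupplemented medium, then daunorubicin added (20 µL of 30 µM solution). Held 180 min at 37 °C, 5% CO2, protected from light, to reach steady state. Cells resuspended; flow cytometry with 488 nm excitation, FL3 ≥670 nm. IC50 from four-parameter logistic with variable Hill slope; ≥3 independent experiments in duplicate.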

Data set [5] has the same target. The experiment in a line: Inhibition of MRP1 in human H69AR cells incubated for 20 mins measured every 60 seconds by calcein-AM accumulation assay.
For data set [6] the target is unchanged. To be noted: h69ar, 72 h, 10 µM.
The target is the same in data set [7]. To be noted: h69ar, 72 h, 1 µM.
The target is the same in data set [8]. To be noted: h69ar, 72 h, 5 µM.
The target of data set [9] is T3, Broad substrate specificity ATP-binding cassette transporter ABCG2 (Homo sapiens, UniProt Q9UNQ0).
T3 sequence (Q9UNQ0 whole entry): T1 sequence (Q9UNQ0 whole entry)
The experiment in a line: Inhibition of BCRP (unknown origin) expressed in MDCK2 cells assessed as pheophorbide A accumulation preincubated for 20 mins measured after 120 mins by flow cytometry. Format: cell-based, MDCK-II. The procedure, abridged: as §1

T2 sequence (P33527 whole entry): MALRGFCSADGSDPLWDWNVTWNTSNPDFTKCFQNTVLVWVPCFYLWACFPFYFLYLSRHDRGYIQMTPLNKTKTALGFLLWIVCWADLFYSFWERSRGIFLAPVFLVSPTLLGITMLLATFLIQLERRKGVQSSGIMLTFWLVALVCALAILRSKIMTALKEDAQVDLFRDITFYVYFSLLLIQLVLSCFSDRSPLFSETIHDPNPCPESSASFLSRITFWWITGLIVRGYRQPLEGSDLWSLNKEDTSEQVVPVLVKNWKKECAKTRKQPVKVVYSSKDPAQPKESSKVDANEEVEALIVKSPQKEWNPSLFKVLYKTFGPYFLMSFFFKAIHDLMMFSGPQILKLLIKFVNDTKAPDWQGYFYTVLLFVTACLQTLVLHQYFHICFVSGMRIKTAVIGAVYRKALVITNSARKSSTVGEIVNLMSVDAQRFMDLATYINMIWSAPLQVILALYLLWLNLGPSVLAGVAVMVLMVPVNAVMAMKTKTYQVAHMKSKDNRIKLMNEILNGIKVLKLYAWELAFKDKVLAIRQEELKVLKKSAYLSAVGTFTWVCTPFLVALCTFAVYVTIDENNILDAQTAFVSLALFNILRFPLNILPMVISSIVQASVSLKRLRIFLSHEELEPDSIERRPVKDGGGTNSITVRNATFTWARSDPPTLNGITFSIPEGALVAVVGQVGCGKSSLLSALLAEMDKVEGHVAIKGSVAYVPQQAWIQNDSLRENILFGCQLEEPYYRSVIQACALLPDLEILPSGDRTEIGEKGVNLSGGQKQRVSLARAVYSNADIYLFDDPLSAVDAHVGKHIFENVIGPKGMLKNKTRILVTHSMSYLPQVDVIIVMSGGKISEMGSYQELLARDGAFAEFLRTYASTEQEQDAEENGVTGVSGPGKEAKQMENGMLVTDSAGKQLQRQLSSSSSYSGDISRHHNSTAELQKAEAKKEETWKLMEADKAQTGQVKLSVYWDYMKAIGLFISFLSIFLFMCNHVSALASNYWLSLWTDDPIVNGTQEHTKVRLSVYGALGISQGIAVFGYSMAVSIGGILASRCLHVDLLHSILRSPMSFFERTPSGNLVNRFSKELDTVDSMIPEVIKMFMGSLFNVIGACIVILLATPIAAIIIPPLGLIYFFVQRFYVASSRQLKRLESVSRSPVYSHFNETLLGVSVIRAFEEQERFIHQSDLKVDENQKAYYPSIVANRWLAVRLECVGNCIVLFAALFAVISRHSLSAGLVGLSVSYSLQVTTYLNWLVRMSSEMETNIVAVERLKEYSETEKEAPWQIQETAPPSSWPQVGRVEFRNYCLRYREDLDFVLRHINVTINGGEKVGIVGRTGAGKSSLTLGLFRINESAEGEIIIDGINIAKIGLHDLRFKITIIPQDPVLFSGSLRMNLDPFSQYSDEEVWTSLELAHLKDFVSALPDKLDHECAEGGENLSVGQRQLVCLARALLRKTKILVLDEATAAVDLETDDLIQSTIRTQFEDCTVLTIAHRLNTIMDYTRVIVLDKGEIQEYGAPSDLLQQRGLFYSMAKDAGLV

For `N#Cc1cn(C2CC2)c2c(N3CCN(CCc4ccccc4)CC3)ncnc12`, the Activity result in data set [1] was “Non-toxic”. Besides, the inhibition in the data set filed under Homo sapiens was more than 25%. Also, at BCRP (ABCG2), the inhibition at 2 h, 10 µM is less than 25%. Further, in [2], the “fold change (FC)” value is listed as 10. In addition, the concentration for 50% growth inhibition (GI50) at 72 h in data set [3] is 36 µM. Further, the IC50 is 0.2 µM in data set [4] and 0.247 µM in data set [5].

`N#Cc1c2n(c3c(N4CCNCC4)ncnc13)CCCC2`: the concentration for 50% growth inhibition (GI50) was 1.83 µM in [6], 2.94 µM in data set [7] and 2.48 µM in [8]. The Activity entry in data set [1] is “Non-toxic”. The inhibition in the data set filed under Homo sapiens was more than 25%. The inhibition at 2 h, 10 µM at BCRP (ABCG2) was more than 25%. In addition, the GI50 at 72 h in data set [3] turned out to be 60.6 µM. Besides, the results for the half-inhibitory concentration (IC50) in data set [4] and in data set [5] were 10.8 µM and 27.3 µM, respectively.

As for `N#Cc1c2n(c3c(NCCCc4ccccc4)ncnc13)CCCC2`, the GI50 was 0.45 µM in [6], 2.41 µM in data set [7] and 0.751 µM in data set [8]. Also, the Activity result in [1] was “Non-toxic”. Moreover, the inhibition in the data set filed under Homo sapiens is more than 25%. On BCRP (ABCG2), the inhibition at 2 h, 10 µM was more than 25%. Also, the figures for the half-maximal inhibitory concentration (IC50) in data set [9], in [4] and in data set [5] were 6.07 µM, 2.84 µM and 2.5 µM, respectively. Also, in [3], the 50% growth inhibitory concentration (GI50) at 72 h was found to be 132 µM.
